{
  "source": "ChEMBL document CHEMBL4715754",
  "about": "“Slowing down fat digestion and absorption by an oxadiazolone inhibitor targeting selectively gastric lipolysis” (2016)",
  "key": {"[1]": {"target": "T1, Gastric triacylglycerol lipase (Canis lupus familiaris) (UniProt P80035)", "T1 sequence (whole entry)": "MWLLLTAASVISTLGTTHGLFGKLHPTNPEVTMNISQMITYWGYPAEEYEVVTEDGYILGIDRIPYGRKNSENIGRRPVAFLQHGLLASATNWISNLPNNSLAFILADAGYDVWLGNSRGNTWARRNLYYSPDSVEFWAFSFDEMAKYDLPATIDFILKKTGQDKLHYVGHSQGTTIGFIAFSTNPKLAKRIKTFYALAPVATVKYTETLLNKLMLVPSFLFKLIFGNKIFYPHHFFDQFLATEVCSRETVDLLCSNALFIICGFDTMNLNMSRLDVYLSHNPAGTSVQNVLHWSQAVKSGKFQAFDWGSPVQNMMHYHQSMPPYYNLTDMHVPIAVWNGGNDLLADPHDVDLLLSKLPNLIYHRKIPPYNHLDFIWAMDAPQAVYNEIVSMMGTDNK", "experiment": "Inhibition of recombinant dog gastric lipase assessed as lipolysis level at 4.9 mg/ml under gastric phase at pH 5.5 using solid test meal measured up to 30 mins (reference value: 13 +/- 1.2 %)", "design": "scale not given: the % may be the effect or the level left", "settings": "time min <=30", "outline": "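In vitro two-phase digestion at 37 °C, 1,000 rpm: 15 mL liquid or solid test meal (506 mg TAG) was premixed with 7.262 µmol inhibitor in DMSO (DMSO-only control). Gastric phase: DGL 17 µg/mL final, pH 5.5. Duodenal phase from 30 min: pancreatic extract plus bovine bile added (PPL 250 µg/mL, bile salts 4.0 mM), pH 6.25. Lipids in samples were quantified by TLC-FID; LL% is (MAG+FFA) relative to 3×initial TAG; n = 3.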"}, "[2]": {"target": "T2, Pancreatic triacylglycerol lipase (Sus scrofa) (UniProt P00591)", "T2 sequence (whole entry)": "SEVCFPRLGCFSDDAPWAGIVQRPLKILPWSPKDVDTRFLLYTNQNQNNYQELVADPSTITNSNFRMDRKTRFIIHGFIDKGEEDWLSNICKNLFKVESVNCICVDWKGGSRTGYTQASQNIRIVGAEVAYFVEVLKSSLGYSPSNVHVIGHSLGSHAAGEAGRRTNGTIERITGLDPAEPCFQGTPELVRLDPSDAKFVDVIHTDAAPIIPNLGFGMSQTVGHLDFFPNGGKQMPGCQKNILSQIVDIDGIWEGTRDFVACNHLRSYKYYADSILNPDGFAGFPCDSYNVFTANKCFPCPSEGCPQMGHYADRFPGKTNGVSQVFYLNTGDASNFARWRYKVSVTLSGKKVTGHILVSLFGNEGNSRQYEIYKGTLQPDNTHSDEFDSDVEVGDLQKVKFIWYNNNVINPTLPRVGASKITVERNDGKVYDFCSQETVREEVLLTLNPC", "settings": "dose 4.9 mg/ml, time 30-90 min"}, "[3]": {"target": "T2, Pancreatic triacylglycerol lipase (Sus scrofa)", "settings": "dose 4.9 mg/ml, time 30-90 min", "remark": "listed apart in the source"}, "[4]": {"target": "T2, Pancreatic triacylglycerol lipase (Sus scrofa)", "settings": "dose 4.9 mg/ml, time 30-90 min", "remark": "listed apart in the source"}, "[5]": {"target": "T3, Pancreatic lipase-related protein 2 (Cavia porcellus) (UniProt P81139)", "T3 sequence (whole entry)": "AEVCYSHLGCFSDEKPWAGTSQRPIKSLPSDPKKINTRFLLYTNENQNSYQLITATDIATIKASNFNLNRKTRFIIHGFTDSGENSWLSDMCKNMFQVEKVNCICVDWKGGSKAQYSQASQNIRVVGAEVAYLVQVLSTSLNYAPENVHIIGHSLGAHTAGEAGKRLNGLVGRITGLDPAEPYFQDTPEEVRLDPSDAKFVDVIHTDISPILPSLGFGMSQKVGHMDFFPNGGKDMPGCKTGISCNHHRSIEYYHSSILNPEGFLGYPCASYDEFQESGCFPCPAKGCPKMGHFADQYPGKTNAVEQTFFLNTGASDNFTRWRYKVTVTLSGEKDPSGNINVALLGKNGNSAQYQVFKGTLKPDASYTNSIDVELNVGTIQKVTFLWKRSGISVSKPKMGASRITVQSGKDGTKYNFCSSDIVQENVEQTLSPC", "experiment": "Inhibition of recombinant guinea pig PL-RP2 expressed in Aspergillus oryzae preincubated for 30 mins at 25 degreeC"}, "[6]": {"target": "T1, Gastric triacylglycerol lipase (Canis lupus familiaris)", "experiment": "Inhibition of recombinant dog gastric lipase at 4:1 molar excess compound concentration preincubated for 30 mins at 25 degreeC relative to control"}, "[7]": {"target": "T2, Pancreatic triacylglycerol lipase (Sus scrofa)", "experiment": "Inhibition of porcine pancreatic lipase assessed as lipolysis level at 4.1 mg/ml under duodenal phase at pH 6.5 using solid test meal measured at 90 mins (reference value: 45.4 +/- 1.4 %)", "design": "scale not given: the % may be the effect or the level left"}, "[8]": {"target": "T1, Gastric triacylglycerol lipase (Canis lupus familiaris)", "experiment": "Inhibition of recombinant dog gastric lipase preincubated for 1 hr at 25 degreeC relative to orlistat"}, "[9]": {"target": "T2, Pancreatic triacylglycerol lipase (Sus scrofa)", "experiment": "Inhibition of porcine pancreatic lipase assessed as lipolysis level at 4.1 mg/ml under duodenal phase at pH 6.5 using solid test meal measured at 45 mins (reference value: 24.7 +/- 0.87 %)", "design": "scale not given: the % may be the effect or the level left"}, "[10]": {"target": "T3, Pancreatic lipase-related protein 2 (Cavia porcellus)", "experiment": "Inhibition of recombinant guinea pig PL-RP2 expressed in Aspergillus oryzae at 4:1 molar excess compound concentration preincubated for 30 mins at 25 degreeC relative to control"}, "[11]": {"target": "T2, Pancreatic triacylglycerol lipase (Sus scrofa)", "experiment": "Inhibition of porcine pancreatic lipase assessed as residual activity at 4.1 mg/ml under duodenal phase at pH 6.5 using liquid test meal measured after 30 to 90 mins relative to control", "settings": "time 30-90 min"}, "[12]": {"target": "T1, Gastric triacylglycerol lipase (Canis lupus familiaris)", "experiment": "Inhibition of recombinant dog gastric lipase assessed as lipolysis level at 4.1 mg/ml under gastric phase at pH 5.5 using liquid test meal measured up to 30 mins (reference value: 22.3 +/- 1.4 %)", "design": "scale not given: the % may be the effect or the level left", "settings": "time min <=30", "outline": "(§1)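 Gastric phase: 15 mL liquid or solid test meal (506 mg TAG) premixed with 734 µL of 4.1 mg/mL DMSO stock (2.94 mg, 7.262 µmol), then DGL to 17 µg/mL final, pH 5.5, 37 °C, stirred. Samples at 1, 15, 29 min; residual DGL activity by pH-stat; lipolysis level from TLC-FID of lipid extracts. DMSO-only controls; n = 3.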"}, "[13]": {"target": "T1, Gastric triacylglycerol lipase (Canis lupus familiaris)", "experiment": "Inhibition of recombinant dog gastric lipase assessed as residual activity at 4.1 mg/ml under gastric phase at pH 5.5 using liquid test meal measured up to 30 mins relative to control", "settings": "time min <=30", "outline": "as §1"}, "[14]": {"target": "T3, Pancreatic lipase-related protein 2 (Cavia porcellus)", "experiment": "Inhibition of recombinant guinea pig PL-RP2 expressed in Aspergillus oryzae at 20:1 molar excess compound concentration preincubated for 30 mins at 25 degreeC relative to control"}, "[15]": {"target": "T1, Gastric triacylglycerol lipase (Canis lupus familiaris)", "experiment": "Inhibition of recombinant dog gastric lipase preincubated for 30 mins at 25 degreeC"}, "Homo sapiens": {"species": "Homo sapiens", "experiment": "Inhibition of human pancreatic carboxylesterase preincubated for 30 mins at 25 degreeC", "outline": "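hCEH (1 mg/mL in 10 mM MES pH 6.5, 150 mM NaCl) pre-incubated 30 min at 25 °C with inhibitor from DMSO stock at various molar excesses, no substrate. Residual activity by pH-stat on tributyrin emulsion at 37 °C in 1 mM Tris-HCl pH 8.0, 100 mM NaCl, 5 mM CaCl2, 1 mM NaTDC. Relative to DMSO-only control; at least triplicate.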"}},
  "data": [
    {"smiles": "CCCCCCCCCCC[C@@H](C[C@@H]1OC(=O)[C@H]1CCCCCC)OC(=O)[C@@H](CC(C)C)NC=O", "values": [
      {"measurement": "Activity", "setting": "[1]", "result": 2.1, "unit": "%"},
      {"measurement": "inhibition", "setting": "[2]", "result": 85.2, "unit": "%"},
      {"measurement": "inhibition", "setting": "[3]", "result": 86.6, "unit": "%"},
      {"measurement": "inhibition", "setting": "[4]", "result": 100, "unit": "%"}
    ]},
    {"smiles": "O=c1oc(OCCOCc2ccccc2)nn1-c1cccc(Oc2ccccc2)c1", "values": [
      {"measurement": "XI50", "setting": "[5]", "result": 0.64, "unit": "molar excess"},
      {"measurement": "inhibition", "setting": "[6]", "result": 87.6, "unit": "%"},
      {"measurement": "Activity", "setting": "[7]", "result": 33.7, "unit": "%"},
      {"measurement": "fold change (FC)", "setting": "[8]", "result": 11.2},
      {"measurement": "Activity", "setting": "[9]", "result": 20.6, "unit": "%"},
      {"measurement": "inhibition", "setting": "[10]", "result": 60.6, "unit": "%"},
      {"measurement": "Activity", "setting": "[11]", "result": 94.4, "unit": "%"},
      {"measurement": "Activity", "setting": "[12]", "result": 4.5, "unit": "%"},
      {"measurement": "Activity", "setting": "[13]", "result": 0, "unit": "%"},
      {"measurement": "inhibition", "setting": "[14]", "result": 62.1, "unit": "%"},
      {"measurement": "XI50", "setting": "[15]", "result": 0.5, "unit": "molar excess"},
      {"measurement": "XI50", "setting": "Homo sapiens", "result": 1.42, "unit": "molar excess"}
    ]}
  ]
}
